Assay results taken from ChEMBL document CHEMBL1765023, “Acetyl analogs of combretastatin A-4: synthesis and biological studies” (Bioorg Med Chem, 2011).
pIC50: −log10 of the molar value.

Key:
[1] = tested on: SF-268; assay: Growth inhibition of human SF268 cells after 48 hrs by sulforhodamine B assay; type: functional; conditions: SF-268, 48 h
Method in brief: (§1)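 NCI 60 human cancer cell line screen run at the National Cancer Institute. Cells had 48 h continuous exposure, and proliferation was read by sulforhodamine B staining. GI50 (50% growth inhibition) was taken from dose–response curves.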

[2] = tested on: OVCAR-5; assay: Growth inhibition of human OVCAR5 cells after 48 hrs by sulforhodamine B assay; type: functional; conditions: OVCAR-5, 48 h; method in brief: as §1
[3] = tested on: SK-MEL-5; assay: Growth inhibition of human SK-MEL-5 cells after 48 hrs by sulforhodamine B assay; type: functional; conditions: SK-MEL-5, 48 h; method in brief: as §1
[4] = tested on: 786-0; assay: Growth inhibition of human 786-0 cells after 48 hrs by sulforhodamine B assay; type: functional; conditions: 786-0, 48 h; method in brief: as §1
[5] = tested on: COLO 205; assay: Growth inhibition of human COLO205 cells after 48 hrs by sulforhodamine B assay; type: functional; conditions: COLO 205, 48 h; method in brief: as §1
[6] = Growth inhibition of human Hs 578T cells after 48 hrs by sulforhodamine B assay; type: functional; method in brief: as §1
[7] = tested on: Mus musculus; assay: Toxicity in DBA2 mouse assessed as change in body weight at 75 mg/kg, ip QD administered on alternate days for 17 days measured on day 23 relative to control; type: organism-based; design: dose 75 mg/kg, route intraperitoneal; conditions: in vivo, 408 h
Method in brief: (§2)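 Healthy female DBA2 mice, 5–7 weeks old, five per group, received 75 mg/kg ip on days 1, 5, 9, 13 and 17. Vehicle was PET (PEG400/ethanol/Tween 80, 6:3:1), 5% glucose and DMSO, with final ethanol 15% and DMSO 10%. Controls received 100 µL vehicle. Body weight was measured every other day. At sacrifice on day 23, blood counts (hematocrit, WBC, granulocytes, platelets) and liver, kidney and spleen appearance and weight were assessed.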

[8] = tested on: Mus musculus; assay: Toxicity in DBA2 mouse assessed as change in color, weight and size in kidney at 75 mg/kg, ip QD administered on alternate days for 17 days measured on day 23 relative to control; type: organism-based; design: dose 75 mg/kg, route intraperitoneal; conditions: in vivo, 408 h; method in brief: as §2
[9] = tested on: Mus musculus; assay: Toxicity in DBA2 mouse assessed as change in hematocrit at 75 mg/kg, ip QD administered on alternate days for 17 days measured on day 23 relative to control; type: organism-based; design: dose 75 mg/kg, route intraperitoneal; conditions: in vivo, 408 h; method in brief: as §2
[10] = tested on: CAKI-1; assay: Growth inhibition of human Caki1 cells after 48 hrs by sulforhodamine B assay; type: functional; conditions: CAKI-1, 48 h; method in brief: as §1
[11] = tested on: Mus musculus; assay: Toxicity in DBA2 mouse assessed as change in granulocyte count at 75 mg/kg, ip QD administered on alternate days for 17 days measured on day 23 relative to control; type: organism-based; design: dose 75 mg/kg, route intraperitoneal; conditions: in vivo, 408 h; method in brief: as §2
[12] = tested on: BT-549; assay: Growth inhibition of human BT549 cells after 48 hrs by sulforhodamine B assay; type: functional; conditions: BT-549, 48 h; method in brief: as §1
[13] = tested on: SK-MEL-28; assay: Growth inhibition of human SK-MEL-28 cells after 48 hrs by sulforhodamine B assay; type: functional; conditions: SK-MEL-28, 48 h; method in brief: as §1
[14] = tested on: SK-MEL-2; assay: Growth inhibition of human SK-MEL-2 cells after 48 hrs by sulforhodamine B assay; type: functional; conditions: SK-MEL-2, 48 h; method in brief: as §1
[15] = tested on: K562; assay: Growth inhibition of human K562 cells after 48 hrs by sulforhodamine B assay; type: functional; conditions: K562, 48 h; method in brief: as §1
[16] = tested on: NCI-H226; assay: Growth inhibition of human NCI-H226 cells after 48 hrs by sulforhodamine B assay; type: functional; conditions: NCI-H226, 48 h; method in brief: as §1
[17] = tested on: PC-3; assay: Growth inhibition of human PC3 cells after 48 hrs by sulforhodamine B assay; type: functional; conditions: PC-3, 48 h; method in brief: as §1
[18] = tested on: HT-29; assay: Growth inhibition of human HT-29 cells after 48 hrs by sulforhodamine B assay; type: functional; conditions: HT-29, 48 h; method in brief: as §1
[19] = tested on: MCF7; assay: Growth inhibition of human MCF7 cells after 48 hrs by sulforhodamine B assay; type: functional; conditions: MCF7, 48 h; method in brief: as §1
[20] = tested on: HCC 2998; assay: Growth inhibition of human HCC2998 cells after 48 hrs by sulforhodamine B assay; type: functional; conditions: HCC 2998, 48 h; method in brief: as §1
[21] = tested on: L1210; assay: Antitumor activity against mouse L1210 cells xenografted in DBA2 mouse assessed as reduction in tumor volume at 50 mg/kg, ip QD administered on alternate days for 17 days measured on day 23; type: functional; conditions: route intraperitoneal
Method in brief: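 Female DBA2 mice, 5–7 weeks old, four per group. L1210 cells, passaged through a mouse, were washed three times in PBS and resuspended at 4.0 × 10^6 cells/mL. 100 µL (200,000 cells) was given sc to the flank on day 0. Vehicle-only controls. Tumor length and width were measured by caliper, and volume was compared on day 23.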

[22] = tested on: NCI-H460; assay: Growth inhibition of human NCI-H460 cells after 48 hrs by sulforhodamine B assay; type: functional; conditions: NCI-H460, 48 h; method in brief: as §1
[23] = tested on: HOP-62; assay: Growth inhibition of human HOP62 cells after 48 hrs by sulforhodamine B assay; type: functional; conditions: HOP-62, 48 h; method in brief: as §1
[24] = tested on: UACC-257; assay: Growth inhibition of human UACC257 cells after 48 hrs by sulforhodamine B assay; type: functional; conditions: UACC-257, 48 h
Method in brief: (§3)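 Tested in the NCI 60 human cancer cell line panel. Cells were exposed continuously for 48 h and proliferation was read by sulforhodamine B staining. GI50 (concentration for 50% growth inhibition), TGI (total growth inhibition) and LC50 were taken from dose–response curves.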

[25] = tested on: HCT-116; assay: Growth inhibition of human HCT116 cells after 48 hrs by sulforhodamine B assay; type: functional; conditions: HCT-116, 48 h; method in brief: as §1
[26] = tested on: HL-60(TB); assay: Growth inhibition of human HL-60(TB) cells after 48 hrs by sulforhodamine B assay; type: functional; conditions: HL-60, 48 h
Method in brief: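 NCI 60 human cancer cell line panel, tested at the National Cancer Institute. Continuous 48 h drug exposure, with proliferation read by sulforhodamine B staining. Dose–response curves gave GI50 (concentration inhibiting growth by 50%), TGI (total growth inhibition) and LC50.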

[27] = tested on: MDA-MB-468; assay: Growth inhibition of human MDA-MB-468 cells after 48 hrs by sulforhodamine B assay; type: functional; conditions: MDA-MB-468, 48 h; method in brief: as §1
[28] = tested on: L1210; assay: Cytotoxicity against mouse L1210 cells by MTT assay; type: functional, cell-based
[29] = tested on: SK-OV-3; assay: Growth inhibition of human SKOV3 cells after 48 hrs by sulforhodamine B assay; type: functional; conditions: SK-OV-3, 48 h; method in brief: as §3
[30] = tested on: DU-145; assay: Growth inhibition of human DU145 cells after 48 hrs by sulforhodamine B assay; type: functional; conditions: DU-145, 48 h; method in brief: as §1
[31] = tested on: SR; assay: Growth inhibition of human SR cells after 48 hrs by sulforhodamine B assay; type: functional; method in brief: as §3

## COc1ccc(/C=C(/C(C)=O)c2cc(OC)c(OC)c(OC)c2)cc1O
[1]
  GI50: 0.363 µM
[1]; read-out: pTGI (converted)
  TGI: 16.6 µM
[2]
  GI50: 4.27 µM
[2]; read-out: pTGI
  TGI: > 100 µM
[3]
  GI50: 0.132 µM
[3]; read-out: pTGI (converted)
  TGI: 3.09 µM
[4]
  GI50: 0.562 µM
[4]; read-out: pTGI (converted)
  TGI: 44.7 µM
[5]
  GI50: 10.7 µM
[5]; read-out: pTGI (converted)
  TGI: 37.2 µM
[6]
  GI50: 0.0891 µM
[6]; read-out: pTGI (converted)
  TGI: 74.1 µM
[7]
  Activity: Non-toxic
[8]
  Activity: Non-toxic
[9]
  Activity: Non-toxic
[10]
  GI50: 0.186 µM
[10]; read-out: pTGI (converted)
  TGI: 19.5 µM
[11]
  Activity: Non-toxic
[12]
  GI50: 0.427 µM
[12]; read-out: pTGI (converted)
  TGI: 14.1 µM
[13]
  GI50: 100 µM
[13]; read-out: pTGI
  TGI: > 100 µM
[14]
  GI50: 0.513 µM
[14]; read-out: pTGI
  TGI: > 100 µM
[15]
  GI50: 0.0407 µM
[15]; read-out: pTGI
  TGI: > 100 µM
[16]
  GI50: 1 µM
[16]; read-out: pTGI
  TGI: > 100 µM
[17]
  GI50: 0.191 µM
[17]; read-out: pTGI
  TGI: > 100 µM
[18]
  GI50: 3.63 µM
[18]; read-out: pTGI (converted)
  TGI: 15.5 µM
[19]
  GI50: 0.195 µM
[19]; read-out: pTGI
  TGI: > 100 µM
[20]
  GI50: 1.32 µM
[20]; read-out: pTGI (converted)
  TGI: 11.5 µM
[21]
  inhibition in vivo at 50 mg/kg: 35%
[22]
  GI50: 0.263 µM
[22]; read-out: pTGI (converted)
  TGI: 1.32 µM
[23]
  GI50: 0.589 µM
[23]; read-out: pTGI
  TGI: > 100 µM
[24]
  GI50: 0.186 µM
[24]; read-out: pTGI
  TGI: > 100 µM
[25]
  GI50: 0.331 µM
[25]; read-out: pTGI
  TGI: > 100 µM
[26]
  GI50: 0.0372 µM
[27]
  GI50: 0.17 µM
[27]; read-out: pTGI (converted)
  TGI: 0.55 µM
[28]
  pIC50: 6.35
[29]
  GI50: 0.417 µM
[29]; read-out: pTGI
  TGI: > 100 µM
[30]
  GI50: 0.257 µM
[30]; read-out: pTGI (converted)
  TGI: 0.813 µM
[31]
  GI50: 0.0263 µM
[31]; read-out: pTGI
  TGI: > 100 µM
